Results from ChEMBL document CHEMBL4689842, “EUbOPEN Chemogenomics Library wave 1” (2021).

System: HEK-293T
Assay: Multiplex assay against HEK293T;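 on Population Tubulin-Different-Phenotype (%): share of the cells with healthy nuclei that show this phenotype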
Type: toxicity, cell-based
Conditions: human
Procedure, shortened: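 On a CQ1 microscope at 37°C and 5% CO2, live cells were imaged after compound addition. They had been stained at seeding with Hoechst33342, BioTracker Green Microtubule Cytoskeleton Dye, MitoTracker Red and Annexin V Alexa Fluor 680. CellPathfinder machine-learning gating assigned cells to Hoechst high-intensity objects or normal cells, normal cells to healthy, pyknosed or fragmented nuclei, and pyknosed cells to mitotic or apoptotic. Tubulin, mitochondrial-mass and membrane-permeability phenotypes are per cents of healthy-nucleus cells.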

[1] = 12 h, 1 µM, compound concentration 1 uM, replicate 1
[2] = 12 h, 1 µM, compound concentration 1 uM, replicate 2
[3] = 12 h, 10 µM, compound concentration 10 uM, replicate 1
[4] = 12 h, 10 µM, compound concentration 10 uM, replicate 2
[5] = 24 h, 1 µM, compound concentration 1 uM, replicate 1
[6] = 24 h, 1 µM, compound concentration 1 uM, replicate 2
[7] = 24 h, 10 µM, compound concentration 10 uM, replicate 1
[8] = 24 h, 10 µM, compound concentration 10 uM, replicate 2
[9] = 48 h, 1 µM, compound concentration 1 uM, replicate 1
[10] = 48 h, 1 µM, compound concentration 1 uM, replicate 2
[11] = 48 h, 10 µM, compound concentration 10 uM, replicate 1
[12] = 48 h, 10 µM, compound concentration 10 uM, replicate 2

Structure (SMILES): Cl.O=C(O)c1cc(-c2ccc(C3CCNCC3)cc2)c2ccc(-c3ccc(C(F)(F)F)cc3)cc2c1
- Population Apoptotic (%) [1]: 43%
- Population Fragmented Nuclei (%) [1]: 17%
- Population Healthy Nuclei (%) [1]: 21%
- Population Hoechst High Intensity Objects (%) [1]: 19%
- Population Membrane Permeable-Phenotype (%) [1]: 0%
- Population Mitochondria Different-Phenotype (%) [1]: 76%
- Population Mitotic Cells (%) [1]: 56%
- Population Normal (%) [1]: 80%
- Population Pyknosed Nuclei (%) [1]: 61%
- Population Tubulin-Different-Phenotype (%) [1]: 36%
- Total Cell Count [1]: 147
- Population Apoptotic (%) [2]: 6%
- Population Fragmented Nuclei (%) [2]: 8%
- Population Healthy Nuclei (%) [2]: 38%
- Population Hoechst High Intensity Objects (%) [2]: 6%
- Population Membrane Permeable-Phenotype (%) [2]: 7%
- Population Mitochondria Different-Phenotype (%) [2]: 9%
- Population Mitotic Cells (%) [2]: 93%
- Population Normal (%) [2]: 93%
- Population Pyknosed Nuclei (%) [2]: 52%
- Population Tubulin-Different-Phenotype (%) [2]: 4%
- Total Cell Count [2]: 178
- Population Apoptotic (%) [3]: 62%
- Population Fragmented Nuclei (%) [3]: 16%
- Population Healthy Nuclei (%) [3]: 20%
- Population Hoechst High Intensity Objects (%) [3]: 10%
- Population Membrane Permeable-Phenotype (%) [3]: 3%
- Population Mitochondria Different-Phenotype (%) [3]: 80%
- Population Mitotic Cells (%) [3]: 37%
- Population Normal (%) [3]: 89%
- Population Pyknosed Nuclei (%) [3]: 62%
- Population Tubulin-Different-Phenotype (%) [3]: 49%
- Total Cell Count [3]: 305
- Population Apoptotic (%) [4]: 64%
- Population Fragmented Nuclei (%) [4]: 8%
- Population Healthy Nuclei (%) [4]: 16%
- Population Hoechst High Intensity Objects (%) [4]: 16%
- Population Membrane Permeable-Phenotype (%) [4]: 20%
- Population Mitochondria Different-Phenotype (%) [4]: 66%
- Population Mitotic Cells (%) [4]: 35%
- Population Normal (%) [4]: 83%
- Population Pyknosed Nuclei (%) [4]: 75%
- Population Tubulin-Different-Phenotype (%) [4]: 66%
- Total Cell Count [4]: 111
- Population Apoptotic (%) [5]: 43%
- Population Fragmented Nuclei (%) [5]: 14%
- Population Healthy Nuclei (%) [5]: 33%
- Population Hoechst High Intensity Objects (%) [5]: 22%
- Population Membrane Permeable-Phenotype (%) [5]: 2%
- Population Mitochondria Different-Phenotype (%) [5]: 59%
- Population Mitotic Cells (%) [5]: 56%
- Population Normal (%) [5]: 77%
- Population Pyknosed Nuclei (%) [5]: 51%
- Population Tubulin-Different-Phenotype (%) [5]: 28%
- Total Cell Count [5]: 160
- Population Apoptotic (%) [6]: 9%
- Population Fragmented Nuclei (%) [6]: 8%
- Population Healthy Nuclei (%) [6]: 72%
- Population Hoechst High Intensity Objects (%) [6]: 4%
- Population Membrane Permeable-Phenotype (%) [6]: 4%
- Population Mitochondria Different-Phenotype (%) [6]: 11%
- Population Mitotic Cells (%) [6]: 90%
- Population Normal (%) [6]: 95%
- Population Pyknosed Nuclei (%) [6]: 19%
- Population Tubulin-Different-Phenotype (%) [6]: 9%
- Total Cell Count [6]: 236
- Population Apoptotic (%) [7]: 66%
- Population Fragmented Nuclei (%) [7]: 20%
- Population Healthy Nuclei (%) [7]: 18%
- Population Hoechst High Intensity Objects (%) [7]: 16%
- Population Membrane Permeable-Phenotype (%) [7]: 4%
- Population Mitochondria Different-Phenotype (%) [7]: 78%
- Population Mitotic Cells (%) [7]: 34%
- Population Normal (%) [7]: 83%
- Population Pyknosed Nuclei (%) [7]: 60%
- Population Tubulin-Different-Phenotype (%) [7]: 57%
- Total Cell Count [7]: 297
- Population Apoptotic (%) [8]: 60%
- Population Fragmented Nuclei (%) [8]: 11%
- Population Healthy Nuclei (%) [8]: 16%
- Population Hoechst High Intensity Objects (%) [8]: 28%
- Population Membrane Permeable-Phenotype (%) [8]: 0%
- Population Mitochondria Different-Phenotype (%) [8]: 61%
- Population Mitotic Cells (%) [8]: 39%
- Population Normal (%) [8]: 71%
- Population Pyknosed Nuclei (%) [8]: 72%
- Population Tubulin-Different-Phenotype (%) [8]: 76%
- Total Cell Count [8]: 112
- Population Apoptotic (%) [9]: 38%
- Population Fragmented Nuclei (%) [9]: 25%
- Population Healthy Nuclei (%) [9]: 27%
- Population Hoechst High Intensity Objects (%) [9]: 21%
- Population Membrane Permeable-Phenotype (%) [9]: 2%
- Population Mitochondria Different-Phenotype (%) [9]: 25%
- Population Mitotic Cells (%) [9]: 61%
- Population Normal (%) [9]: 78%
- Population Pyknosed Nuclei (%) [9]: 47%
- Population Tubulin-Different-Phenotype (%) [9]: 19%
- Total Cell Count [9]: 166
- Population Apoptotic (%) [10]: 8%
- Population Fragmented Nuclei (%) [10]: 4%
- Population Healthy Nuclei (%) [10]: 82%
- Population Hoechst High Intensity Objects (%) [10]: 2%
- Population Membrane Permeable-Phenotype (%) [10]: 4%
- Population Mitochondria Different-Phenotype (%) [10]: 1%
- Population Mitotic Cells (%) [10]: 92%
- Population Normal (%) [10]: 97%
- Population Pyknosed Nuclei (%) [10]: 13%
- Population Tubulin-Different-Phenotype (%) [10]: 9%
- Total Cell Count [10]: 390
- Population Apoptotic (%) [11]: 60%
- Population Fragmented Nuclei (%) [11]: 34%
- Population Healthy Nuclei (%) [11]: 7%
- Population Hoechst High Intensity Objects (%) [11]: 21%
- Population Membrane Permeable-Phenotype (%) [11]: 0%
- Population Mitochondria Different-Phenotype (%) [11]: 89%
- Population Mitotic Cells (%) [11]: 39%
- Population Normal (%) [11]: 78%
- Population Pyknosed Nuclei (%) [11]: 58%
- Population Tubulin-Different-Phenotype (%) [11]: 78%
- Total Cell Count [11]: 314
- Population Apoptotic (%) [12]: 40%
- Population Fragmented Nuclei (%) [12]: 13%
- Population Healthy Nuclei (%) [12]: 23%
- Population Hoechst High Intensity Objects (%) [12]: 27%
- Population Membrane Permeable-Phenotype (%) [12]: 20%
- Population Mitochondria Different-Phenotype (%) [12]: 30%
- Population Mitotic Cells (%) [12]: 59%
- Population Normal (%) [12]: 72%
- Population Pyknosed Nuclei (%) [12]: 62%
- Population Tubulin-Different-Phenotype (%) [12]: 95%
- Total Cell Count [12]: 119
